Assay outcomes deposited in PubChem by several laboratories.
Only some compounds are listed: those with a hit (about 1.6% of all), similar ones and a draw of the others.
Tn6 DDE FP = inhibitors of Tn6 peptide binding to human fibrin DD(E) | Fibrin DD(E) TRITC-Tn6 fluorescence polarization displacement | inhibition, % at 8.3 µM | hit rate 0.21% among 370,000 | AID 720509;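 active = inhibition above a per-campaign cutoff: mean of compounds within control limits plus 3 SD, cut at about 15% in these data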;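 note: 0% = median of all compound wells on the plate and 100% = blocking peptide control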
MT1-MMP act inh = blocks activation of human MT1-MMP | HT1080 RFP-PRO-GFP cells, GFP/RFP ratio fluorescence, overnight; percent of plate control window, DMSO zero | GFP/RFP ratio change, % at 20 µM | P50281 | hit rate 0.061% among 360,000;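 active = GFP/RFP ratio change of at least 30% with cell ATP level not reduced by more than half and red fluorescence within 50% of control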
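Material: RFP-PRO-GFP reporter HT1080 cells. Dosing: single-point 20 µM compound, 1% DMSO. Controls: DMSO and RFP-L50D-GFP cell wells. Timing: cells overnight before dosing, compound overnight, 37 °C, 5% CO2. Measure: GFP/RFP fluorescence ratio.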
Tn7 DDE FP = disrupts Tn7 cyclic peptide binding to fibrin D-Dimer-E complex. P02675. FP displacement of FITC-Tn7 peptide from fibrin DD(E); 0% = median of compound wells per plate. inhibition, % at 8.3 µM. hit rate 0.13% among 370,000;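 active = inhibition above the mean of compounds falling within the control limits plus 3 SD of them, cut at about 14% in these data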;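 note: 0% = plate median of compound wells and 100% = 10 µM Aha-Tn7 peptide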
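Also added: labelled Tn7 tracer, 0.1 µM; Assay system: human fibrin DD(E) protein; Amount: 2 µM fibrin DD(E); Schedule: 10 min compound pre-incubation, 3 h probe incubation at room temperature; Repeats: one replicate per compound; Read-out basis: percent inhibition; Measured by: fluorescence polarization of the labelled Tn7 tracer.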
ADAM17 inh = inhibitors of human ADAM17 | P78536 | recombinant ADAM17, EDANS/DABCYL FRET peptide cleavage | inhibition, % at 6.95 µM | hit rate 0.83% among 370,000;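 active = inhibition above the mean of compounds lying between control limits plus 3 SD, set per campaign, cut at about 8.5% in these data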;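 note: 0% = DMSO-only wells as the low control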
Target sequence (P78536 215-824 limits assumed): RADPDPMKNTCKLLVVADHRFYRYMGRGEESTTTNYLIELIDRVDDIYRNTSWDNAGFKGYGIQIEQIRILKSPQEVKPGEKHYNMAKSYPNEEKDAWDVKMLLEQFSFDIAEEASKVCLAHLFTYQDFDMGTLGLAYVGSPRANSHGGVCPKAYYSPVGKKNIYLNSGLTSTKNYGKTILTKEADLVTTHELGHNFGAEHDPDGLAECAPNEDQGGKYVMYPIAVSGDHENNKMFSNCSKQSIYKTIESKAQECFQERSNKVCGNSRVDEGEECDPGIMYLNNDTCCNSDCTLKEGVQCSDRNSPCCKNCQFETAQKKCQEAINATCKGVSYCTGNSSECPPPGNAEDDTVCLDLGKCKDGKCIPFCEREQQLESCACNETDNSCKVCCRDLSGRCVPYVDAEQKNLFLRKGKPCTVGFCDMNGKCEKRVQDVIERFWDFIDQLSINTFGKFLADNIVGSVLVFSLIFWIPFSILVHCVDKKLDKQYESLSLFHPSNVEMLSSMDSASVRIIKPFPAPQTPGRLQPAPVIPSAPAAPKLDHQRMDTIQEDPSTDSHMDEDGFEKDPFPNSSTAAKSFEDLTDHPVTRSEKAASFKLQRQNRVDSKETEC
ADAM10 inh = inhibitors of human ADAM10. O14672. recombinant ADAM10, EDANS/DABCYL FRET peptide cleavage, 3 h. inhibition, % at 7 µM. hit rate 0.62% among 370,000;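 active = inhibition above a per-campaign cutoff equal to the mean of compounds falling between control-based bounds plus 3 SD, cut at about 20% in these data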;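 note: 0% = DMSO wells while the 100% control is not disclosed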
ADAM10 confirm = confirmation of inhibitors of human ADAM10. ADAM10 QFRET peptide cleavage, EDANS fluorescence. hit rate 1% among 2,100. shares compounds with ADAM10 inh. inhibition, % at 6.95 µM;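 active = inhibition above about 20% chosen separately for each screening run, limit read from the data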;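 note: 0% = DMSO wells and 100% = marimastat wells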
ADAM17 counter = ADAM17 inhibition, counter-screen for ADAM10 exosite hits | shares compounds with ADAM10 inh | ADAM17 QFRET peptide cleavage, EDANS fluorescence | inhibition, % at 6.95 µM | hit rate 0.5% among 2,100 | AID 743214;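 active = mean triplicate inhibition above the solvent-only control wells' mean plus 3 SD, cut at about 12% in these data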;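 note: 0% = DMSO wells and 100% = marimastat wells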
ADAM10 ctr = counter-screen for ADAM17 exosite inhibitors: inhibitors of human ADAM10; shares compounds with ADAM17 inh; recombinant ADAM10, EDANS/DABCYL FRET peptide cleavage, 3 h; inhibition, % at 6.95 µM; hit rate 47% among 2,900; AID 743256;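 active = mean inhibition over the triplicate runs exceeds the activity threshold set in the earlier primary screen, cut at about 20% in these data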;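 note: 0% = DMSO wells and 100% = marimastat wells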
ADAM17 confirm = human ADAM17 inhibition, confirmation; recombinant ADAM17, EDANS/DABCYL QFRET peptide cleavage; inhibition, % at 6.95 µM; AID 743257; hit rate 65% among 2,900; shares compounds with ADAM17 inh;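 active = mean inhibition across replicates above the hit cutoff set in the primary screen, cut at about 8.5% in these data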;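 note: 0% = DMSO wells and 100% = marimastat wells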
An asterisk follows results filed as active; / = not tested or not shown.

SMILES | Tn6 DDE FP | MT1-MMP act inh | Tn7 DDE FP | ADAM17 inh | ADAM10 inh | ADAM10 confirm | ADAM17 counter | ADAM10 ctr | ADAM17 confirm
COc1ccc(OC)c(S(=O)(=O)N2CCCC(c3noc(-c4ccc(C)cc4)n3)C2)c1 (configuration not stated) | -2 | / | -2 | 0 | 2 | / | / | / | /
N#CC/C(N)=N/NC(=O)CCCNc1ncc(C(F)(F)F)cc1Cl | 1 | 8 | -9 | 0 | -1 | / | / | / | /
Cc1ccc(C)c(N2CCN(S(=O)(=O)c3ccc4c(c3)NC(=O)CS4)CC2)c1 | -2 | -21 | 2 | 12* | 20* | 8 | 2 | 34* | 18*
Cc1ccc(NC(=S)NC(=O)C2CCCCC2)c(Br)c1 | 4 | -1 | -5 | 15* | 33* | 3 | 1 | 11 | 9.3*
CC(C)C[C@H](NC(=O)c1[nH]cnc1C(=O)N[C@@H](C)c1ccccc1)C(=O)OC(C)(C)C | -4 | -16 | 0 | 8 | 24* | 4 | 2 | / | /
CCCCNS(=O)(=O)c1ccc2nc(SCC(=O)Nc3cccc(F)c3)[nH]c2c1 | 1 | -1 | -7 | 8 | 15 | / | / | / | /
COc1cc(O)c(CC=C(C)C)c(O)c1C(=O)CCc1ccc(O)cc1 | 1 | 5 | -4 | 12* | 24* | 10 | 2 | 52* | 26*
CCC(=O)c1ccc(OCC(O)CNCc2ccc(F)cc2)cc1 (configuration not stated) | 6 | -1 | 6 | 1 | -4 | / | / | / | /
O=C(NCC(c1ccccc1)c1ccccc1)[C@H](Cc1c[nH]c2ccccc12)NC1(C(=O)NC2CCCCC2)CCC1 | 1 | / | -8 | 14* | 24* | 7 | 2 | 34* | 24*
CC(CCc1ccc(O)cc1)NC(c1ccccc1)c1ccc(Cl)cc1 (configuration not stated) | -2 | -8 | 0 | 12* | 28* | 6 | 2 | 29* | 24*
COC(=O)C1=C(C)N(CC(C)C)C(=S)NC1c1cccc(F)c1 (configuration not stated) | -5 | / | 1 | -6 | 0 | / | / | / | /
CC(C)(N[C@@H](Cc1c[nH]c2ccccc12)C(=O)NCC(c1ccccc1)c1ccccc1)C(=O)NC1CCCCC1 | 3 | / | -2 | 9.9* | 21* | 8 | 3 | 40* | 19*
CCOC(=O)c1c(-c2ccccc2)csc1NC(=O)CSc1nc(N)cc(N)n1 | 2 | -8 | 6 | 13* | 26* | 5 | 1 | 11 | 9.8*
FC(F)(F)c1cccc(NC(=S)NNC(=S)NCc2ccccc2)c1 | 3 | 10 | 6 | 12* | 20* | 6 | 3 | 31* | 19*
Cc1ccc(CN2CCCCC(NC(=O)c3cccc(C(F)(F)F)c3)C2=O)cc1 (configuration not stated) | -4 | / | 2 | 2 | 3 | / | / | / | /
CCOC(=O)C1CSCCS(=O)(=O)N1Cc1ccccc1C (configuration not stated) | 3 | / | 4 | -5 | -4 | / | / | / | /
Cc1ccccc1N=C1SC(CC(=O)Nc2ccc3ccccc3c2)C(=O)N1Cc1ccccn1 (configuration not stated) | -1 | -25 | 4 | 15* | 39* | 11 | 3 | 37* | 22*
CCCN(CC(=O)Nc1cccc(Br)c1)CC(=O)Nc1ccc(F)c(F)c1F | -9 | 3 | -2 | 21* | 32* | 2 | 1 | 29* | 15*
CCOc1ccc(NC(=O)CN2CCN(c3ccccc3C)CC2)cc1S(=O)(=O)N1CCCC1 | -10 | 1 | 2 | -3 | -4 | / | / | / | /
CC(C)(C)OC(=O)NCCCCCNC(=O)c1[nH]cnc1C(=O)N[C@@H](Cc1ccccc1)C(=O)OCc1ccccc1 | 1 | 3 | -10 | 11* | 23* | 8 | 2 | 41* | 21*
O=C(c1ccc(Cl)cc1)N1CCC(O)(CSc2ccc(Cl)cc2Cl)CC1 | 6 | 2 | 5 | 9.4* | 27* | 4 | 2 | 27* | 11*
Cc1ccc(NC(=O)c2nc[nH]c2C(=O)N[C@@H](C)C(=O)OC(C)(C)C)cc1 | -5 | 3 | -9 | 14* | 27* | 2 | 1 | 28* | 12*
COc1ccc(CCn2c(-c3ccc(Cl)cc3)n[nH]c2=S)cc1OC | -3 | 2 | -1 | -3 | 3 | / | / | / | /
CCO[C@H]1OC(C(=O)N2CCN(Cc3ccc4c(c3)OCO4)CC2)=C[C@@H](c2ccc(Br)cc2)[C@@H]1CCCO | -2 | -4 | -2 | 9.2* | 25* | 0 | 0 | 13 | 7
Cc1ccc(NC(=O)Cn2nnc(-c3ccccc3F)n2)cc1C | -6 | / | -4 | -1 | -8 | / | / | / | /
SMILES | Tn6 DDE FP | MT1-MMP act inh | Tn7 DDE FP | ADAM17 inh | ADAM10 inh | ADAM10 confirm | ADAM17 counter | ADAM10 ctr | ADAM17 confirm
CC(C)(C)OC(=O)[C@H](Cc1ccccc1)NC(=O)c1nc[nH]c1C(=O)NCC(=O)OCc1ccccc1 | 1 | 2 | 0 | 11* | 30* | 8 | 3 | 44* | 20*
COc1ccc2c(CCN3C(=O)c4ccccc4C3=O)c(-c3c(CCN4C(=O)c5ccccc5C4=O)c4ccccc4n3C(=O)OC(C)(C)C)[nH]c2c1 | -2 | / | 0 | -5 | 3 | / | / | / | /
CCCCNC(=S)NNC(=O)c1csc(C)c1C | -1 | 0 | 6 | 6 | 9 | / | / | / | /
CC(COc1cc(F)cc(C#N)c1)CN1CCC(C(O)(c2ccccc2)c2ccccc2)CC1 (configuration not stated) | -6 | / | -4 | 3 | 6 | / | / | / | /
Cc1cc(NC(=O)/C=C/c2ccccc2Cl)no1 | 3 | 0 | 3 | 2 | 7 | / | / | / | /
CC1(C)CC(=O)C=C(c2ccccc2-c2cccc(C(N)=O)c2)C1=O | 1 | / | 0 | -13 | -37 | / | / | / | /
O=C(CNC(=O)c1[nH]cnc1C(=O)N[C@@H](Cc1ccccc1)C(=O)OCc1ccccc1)OCc1ccccc1 | 1 | 2 | -4 | 8.8* | 22* | 8 | 3 | 25* | 15*
Cc1cccc(NC(=S)NNc2ncc(C(F)(F)F)cc2Cl)c1 | -27 | 2 | -1 | 13* | 21* | 2 | 0 | 1 | 1
CCn1nnnc1SCC(=O)c1cccc(OC)c1 | 1 | 1 | -3 | 0 | 2 | / | / | / | /
CCCCCC(=O)N1C[C@@H](O)[C@H](n2cc(-c3ccc(F)cc3)nn2)C[C@@H]1c1ccc(Cl)cc1 | 2 | -4 | -2 | 8 | 13 | / | / | / | /
COc1ccc(C(=O)Nc2ccc(OCC(F)(F)C(F)F)c(C(F)(F)F)c2)cc1OC | -9 | 8 | 3 | 9.0* | 26* | 3 | 0 | 52* | 20*
